An excerpt weighted towards active compounds, which were near 1.8% of everything screened.
TNAP inh no acc = inhibitors of human TNAP without phosphate acceptor; inhibition, % at 20 µM; P05186; AID 1012; purified TNAP, CDP-star luminescence, 30 min; actives 0.26% (n = 200,000);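 active means tissue-nonspecific alkaline phosphatase inhibition above about 50% at 20 µM in the single-dose screen, limit read from the data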;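 further: 0% = DMSO negative control and 100% = EDTA positive control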
Autophagy mod = alters autophagy in cells. MEF GFP-LC3 puncta imaging; test concentration mostly 10 µM. calls only at 10 µM (by protocol). actives 0.98% (n = 190,000);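 active means percentage of spot-positive cells more than 3 SD above its plate mean, without a fluorescence outlier flag or 80% toxicity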;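 further: spot-positive cell cutoff set from DMSO-treated cells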
Insulin prom up = MIN6 insulin promoter up-regulation | actives 0.3% (n = 190,000) | z-score at 5 µM | AID 1625 | MIN6 insulin promoter-GFP reporter, high-content imaging; hits give high values;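 active means z-score above 3 at 5 µM with at least 500 cells counted in the well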
TNAP act hi DEA = TNAP (human) activation, high acceptor | purified TNAP, CDP-star luminescence, 1 M DEA, 30 min; hits give high values; 0 = EDTA background, 1 = DMSO-only activity | activation factor at 20 µM | P05186 | 200,000 tested, under 10 active;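 active means activation factor at least 2 at 20 µM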
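Test system – human TNAP · Doses – 20 µM single point · Incubation – 30 min, room temperature · Signal – luminescent substrate turnover signal · Read-out basis – activation factor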
NCF1 inh = blocks human p47phox regulatory protein of NADPH oxidases; P14598; p47phox/p22phox peptide binding, fluorescence polarization, 2 h; inhibition, % at 24.7 µM; actives 0.53% (n = 220,000); AID 1274;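 active means inhibition above about 30%, limit read from the data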;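 further: 0% = p47phox with labelled peptide and 100% = labelled peptide alone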
Target sequence (P14598 whole entry, looked up): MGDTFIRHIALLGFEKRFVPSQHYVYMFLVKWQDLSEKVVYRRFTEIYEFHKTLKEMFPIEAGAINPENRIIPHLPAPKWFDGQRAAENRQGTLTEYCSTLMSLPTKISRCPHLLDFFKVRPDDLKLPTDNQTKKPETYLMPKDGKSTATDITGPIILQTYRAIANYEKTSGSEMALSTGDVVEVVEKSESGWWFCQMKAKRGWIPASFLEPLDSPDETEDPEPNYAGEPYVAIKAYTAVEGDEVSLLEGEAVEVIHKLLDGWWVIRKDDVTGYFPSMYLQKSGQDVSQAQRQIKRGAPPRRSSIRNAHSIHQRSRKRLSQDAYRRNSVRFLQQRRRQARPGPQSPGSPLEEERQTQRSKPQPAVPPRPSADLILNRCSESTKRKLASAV
TNAP inh hi DEA = blocks human TNAP under high phosphate acceptor concentration. P05186. purified TNAP, CDP-star luminescence, 1 M DEA. inhibition, % at 20 µM. actives 0.03% (n = 200,000). AID 1135;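 active means over 50% inhibition of tissue-nonspecific alkaline phosphatase at 20 µM in the single-dose screen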;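 further: plate controls were DMSO wells for no effect and EDTA-quenched wells as full inhibition for full effect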
Numbers without * were called inactive; i = inactive; nt = no result shown; + = active, no number.

SMILES	TNAP inh no acc	Autophagy mod	Insulin prom up	TNAP act hi DEA	NCF1 inh	TNAP inh hi DEA
COc1ccc(C2CC(=O)n3nc(C45CC6CC(CC(C6)C4)C5)nc3S2)cc1OC (stereo unspecified)	88.4*	i	0.27	1	-10.3	1.0
Cc1nc(NC(=O)COC(=O)CCS(=O)(=O)c2ccccc2Cl)c(Cl)cc1Cl	-7.4	i	4.24*	1	-16.9	-2.2
COc1ccc(NC2=Nc3ccccc3N3C2=Nc2c(c(C)nn2-c2ccc(C)cc2)C3c2cccnc2)cc1 (stereo unspecified)	3.0	i	3.08*	1	-6.8	4.3
O=C(O)CNC(=O)/C=C/c1ccc(Cl)cc1Cl	60.2*	i	-0.3	1	-4.1	1.4
CS(=O)(=O)N1CC(C(=O)NC2CC2)Oc2ccc(Cl)cc21 (stereo unspecified)	-13.1	i	0.21	1	-10.0	-2.4
CC(C)c1ccccc1NC(=O)CNC(C)c1ccc(F)cc1 (stereo unspecified)	9.5	i	-0.22	1	-9.6	-0.9
Cc1ccc([N+](=O)[O-])cc1NC(=O)CN1CCCCC1	-8.1	i	0.05	1	-4.9	1.9
Cc1cc(/C=C2\SC(=S)NC2=O)c(C)n1C1CC1	21.5	i	3.04*	0.8	-60.3	21.8
C[C@@H]1NC(=O)c2cc([N+](=O)[O-])cc(I)c2OCC[C@@H](C(=O)NC(CC(=O)O)C(N)=O)NC(=O)[C@H](CC(N)=O)NC1=O (stereo partly specified)	-2.1	i	1.06	0.9	-2.3	5.7
O=C(c1cc2cc([N+](=O)[O-])ccc2oc1=O)N1CCN(c2ncccn2)CC1	-10.4	+	0.77	1	-7.1	-1.2
Cc1cc(Br)ccc1OCCCCN1CCC(C)CC1	-7.7	i	0.29	1.1	3.4	-5.5
COc1ccc(C(=O)/C=C/C(=O)N(CC(=O)NC2CCCCC2)CC2CCCO2)c(O)c1 (stereo unspecified)	-3.6	+	-0.36	1	-4.1	-1.4
CN1CCN(S(=O)(=O)c2ccc(N3CCc4ccccc4C3)nc2)CC1	2.0	i	1.5	1	-0.7	-2.0
Nc1nccc(-c2ccc(-n3cnc4ccccc43)cc2)n1	-1.4	i	-0.56	1	-6.8	1.7
COc1ccccc1NCC(=O)NNC(C)C(=O)Nc1cccc(Cl)c1 (stereo unspecified)	-13.3	+	-0.27	1.1	-0.8	-5.6
COC(=O)c1cc(C(=O)OCC(=O)Nc2ccccc2OC(F)F)cc([N+](=O)[O-])c1	-18.2	i	-0.36	1	-20.2	-1.8
Cc1sc(NC(=O)c2sc3nc4c(C)cccc4cc3c2N)c(C#N)c1C	19.4	+	nt	1	-50.9	-1.7
CC(C)=CCC/C(C)=C/CCC(C)NCCN1CCNCC1 (stereo unspecified)	-11.3	+	-1.14	1	14.7	-3.7
Cc1cccc(C2c3[nH]c4ccccc4c3CCN2Cc2cccn2-c2ncccn2)c1 (stereo unspecified)	-2.7	i	-1.56	1	-25.9	0.6
COc1ccc(C(=O)/C=C/C(=O)N(CC(=O)NC2CCCCC2)Cc2ccccc2OC)c(O)c1	-5.5	i	-0.33	1.1	33.3*	-6.7
O=c1nc(-c2ccccc2)n(-c2ccccc2)[nH]1	0.6	i	0.41	1	-11.5	-4.4
CCCn1nnc(NC(=O)c2cccc(OCC)c2)n1	-10.4	+	0.33	1	-7.3	-1.0
COc1ccc(NC(=O)c2ccc(Oc3ncccn3)cc2)cc1	-11.0	i	-0.18	1	-4.0	-4.8
O=C(O)c1cc(-c2ccncc2)nc2ccc(F)cc12	-5.9	i	3*	1	4.2	1.2
COc1ccccc1N=C(C)C1=C(O)CC(c2ccccc2)CC1=O (stereo unspecified)	-3.8	+	-0.63	1	-2.0	-1.1
SMILES	TNAP inh no acc	Autophagy mod	Insulin prom up	TNAP act hi DEA	NCF1 inh	TNAP inh hi DEA
CCOc1ccc2c(c1)C(c1cccs1)=NNC(c1cccnc1)=N2	-0.1	i	0.05	1	44.1*	-1.2
O=C1C2CC=C(Cl)CC2C(=O)N1CCC[n+]1cccc2ccccc21 (stereo unspecified)	-0.1	i	0.04	1	-3.0	1.0
CCn1c(O)c(/C=C/C=C/C=Nc2ccccc2)sc1=S	-14.5	i	0.09	1	-47.3	0.1
Cc1ccccc1OCc1nc(-c2ccc(NC(=O)c3ccc4c(c3)OCO4)cc2)no1	-8.9	+	-1.69	1	-6.9	-3.0
Cc1nc2oc(C(=O)c3ccc(Br)cc3)c(N)c2c2c1COC(C)(C)C2	-6.7	+	0.14	1	-12.5	-2.1
COc1ccccc1C(=O)N/C(=C/c1ccc(Br)cc1)C(=O)NCCO	-4.5	i	0.71	1	5.5	0.9
CCOC(=O)c1c(CSc2ccccc2)n(C)c2cc(Br)c(OCC(O)CNC(CO)(CO)CO)cc12 (stereo unspecified)	-13.5	i	-0.33	1.1	42.4*	-7.9
COc1cccc2cc(-c3cn4ccc(C)cc4n3)c(=O)oc12	nt	i	nt	nt	nt	nt
COc1ccccc1N1CCN(/N=C/c2ccc(O)c(O)c2)CC1	53.9*	i	1.24	1	-1.4	0.6
Cc1c(/C=N/Nc2ccc([N+](=O)[O-])cn2)c2ccccc2n1Cc1ccccc1	nt	nt	1.38	nt	-38.8	nt
C/C=C(\C)C(=O)NCCN1C2=NC[C@@H](Cc3ccccc3)N2C[C@H]1Cc1ccc(O)cc1	-4.3	i	-1.24	1	-7.5	-3.0
CCOc1cccc(C(=O)Nc2cccc(-c3nnc(-c4ccc(C)cc4)o3)c2)c1	-8.1	+	-0.1	1	-15.2	1.7
Cc1ccc(C(C)C)c(OCc2n[nH]c(=S)o2)c1	1.6	i	0.64	1.1	-34.4	-7.6
CCOc1ccccc1NC(=O)C(Sc1ccccc1)c1ccccc1 (stereo unspecified)	-5.1	i	0.2	1	52.8*	-0.8
COc1ccc(Cl)cc1NC(=S)NNC(=O)c1cccnc1	-127.1	+	-0.18	1.1	-8.6	-5.2
Cn1c(=S)c2[nH]c(SCCN3CCCC3)nc2n(C)c1=O	nt	nt	0.64	nt	44.5*	nt
CCNc1nc(NCC)n2c(SCC(=O)NC34CC5CC(CC(C5)C3)C4)nnc2n1	-14.8	i	-0.23	1	-2.3	-3.4
NS(=O)(=O)c1ccc(CCNC(=O)CSc2nc3ccsc3c(=O)n2CCCCCC(=O)O)cc1	-9.8	i	0.19	1	4.0	-1.7

Assay outcomes as filed in PubChem BioAssay.
